# 697 NFkB inh = inhibitors of the PMA/ionomycin-induced NF-kB reporter in 697 B cells; 697 B-cell NF-kB luciferase reporter, 16 h; inhibition, % at 4 µM; 330,000 tested, 0.33% active; AID 435022; in the data active means inhibition above about 35%
# Gli-Sufu block = antagonists of Gli-Sufu signaling | AID 588413 | 340,000 tested, 0.74% active | inhibition, % at 5 µM | Sufu-KO-LIGHT fibroblasts, Gli luciferase reporter luminescence;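 active means inhibition above about 55%, limit read from the data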;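 further: 0% = DMSO-treated cells and 100% = wells with medium but no cells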
# Jurkat NFkB inh = lowers PMA/ionomycin-induced NF-kB signal in Jurkat cells. AID 435003. inhibition, % at 4 µM. PMA/ionomycin-induced NF-kB luciferase reporter, luminescence. 330,000 tested, 0.53% active; in the data active means inhibition above about 50%
# H9c2 TAG inh = inhibitors of triacylglycerol accumulation; AID 651582; 230,000 tested, 0.66% active; H9c2 cells, Nile Red lipid (TAG) fluorescence; cells loaded with 200 µM oleic acid; inhibition, % at 12.5 µM;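 active means pattern-corrected inhibition of lipid staining of at least 50% with the nuclear-stain viability signal not falling by more than 50%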;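 further: 0% = DMSO wells and 100% = triacsin C control wells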
# hiPSC survival = increases survival of single human iPS cells; AID 602274; 360,000 tested, 0.044% active; survival enhancement, % at 20 µM; hiPSC single-cell survival, ATPlite luminescence; 100% = ROCK inhibitor wells, 0% = DMSO; in the data active means survival enhancement above about 18%;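 further: cells exposed to compounds for 16 hours before the ATP read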
# Hep lipid drop = modulators of hepatic lipid droplet formation; AML12 mouse hepatocytes, oleate lipid droplets, BODIPY imaging; inhibition, % at 6.5 µM; 240,000 tested, 0.4% active;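 active means lipid droplet intensity inhibited by at least 50%, with more than 500 cells counted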
#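 System: AML12 hepatocytes (mouse). Probe or stimulus: oleic acid at 100 µM to induce lipid droplet formation. Times: overnight treatment with compound plus oleate. Detection: Image-based BODIPY and DAPI two-channel analysis. Evaluation: percent inhibition of filter-corrected integrated lipid droplet intensity per well.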
# The depositor's hits bear a star; . = no result given. Sampled rows, rich in hits. Any-hit rate of the full collection: about 1.8%.
SMILES,697 NFkB inh,Gli-Sufu block,Jurkat NFkB inh,H9c2 TAG inh,hiPSC survival,Hep lipid drop
Cc1ccc(S(=O)(=O)N[C@H](C(=O)OCC(=O)NC(=O)NCc2ccco2)C(C)C)cc1,-9,-3,2,0,24*,.
COc1ccc(-c2csc(NC(=O)c3ccccc3NS(=O)(=O)c3ccc(F)c(F)c3)n2)cc1,-8,75*,16,0,-1,-23
CS(=O)(=O)Nc1ccc2c3c(cccc13)CC2,4,22,4,-4,20*,2
Cc1ccc(NC(=O)CCN2CCC(C(N)=O)CC2)cc1,10,-3,-14,-1,0,-1
COc1ccc(Cn2nnnc2C(C(C)C)N(Cc2ccco2)Cc2cccs2)cc1 (stereo unspecified),28,19,-6,6,-2,.
O=C(Nc1ccc2oc(-c3cccnc3)nc2c1)c1ccc([N+](=O)[O-])o1,.,27,.,75*,-1,5
O=C1Cn2nnc(-c3ccccc3)c2C2c3ccccc3CCN12 (stereo unspecified),.,.,.,.,1,.
Brc1ccc2[nH]c3c(N4CCc5ccccc5C4)ncnc3c2c1,-35,72*,-6,.,.,-44
Cc1cccc(NC(=O)c2cc(-c3cc(C)ccc3O)n[nH]2)c1,-120,-47,-82,.,0,16
COc1ccc(NC(=O)Nc2nc(C(N)Cc3ccc(C(F)(F)F)cc3)cs2)cc1 (stereo unspecified),.,.,.,103,-5,.
Cn1nnnc1Sc1ncnc2scc(-c3ccc(C#N)cc3)c12,-246,36,-9,64,-1,.
CN1C=C/C(=C\c2cc[n+](C)c3ccccc23)c2ccccc21,.,77*,.,8,-4,-53
CN1C(=O)C(O)(CC(=O)c2ccccn2)c2cc(Br)ccc21 (stereo unspecified),15,11,11,53*,-3,2
Cc1ccc(COn2c(-c3ccc(Cl)cc3)nc3ccc([N+](=O)[O-])cc32)cc1,-168,-105,-148,5,-1,.
C/C(=N\Nc1ncnc2sc(C)c(C)c12)c1ccccn1,9,94*,50,.,0,-175
Cc1nn(-c2ccccc2)c2nc(C(Cl)(Cl)Cl)[nH]c(=O)c12,15,5,10,-4,0,-5
O=C(Nc1ccncc1)c1ccccc1F,26,-3,4,7,24*,.
CSC(=S)NN=C(C)c1cccc(C)n1,.,92*,.,55*,-1,.
O=C(NC(c1ccc(F)cc1)c1ccc2ccccc2n1)C1CCN(Cc2ccc3ccccc3n2)CC1 (stereo unspecified),.,.,.,-8,-1,.
O=C(OCn1ncc(Br)c(Br)c1=O)c1ccccc1Cl,-29,12,21,128,35*,10
Cc1nn(-c2ccccc2)c(Cl)c1C(=O)NCCCCNC(=O)c1c(C)nn(-c2ccccc2)c1Cl,6,11,5,.,0,16
COc1cccc(Oc2c(C)oc3c(CN4CCCC4)c(O)ccc3c2=O)c1,-4,-38,-4,-2,0,17
Nc1c(C(=O)OCC2CCCO2)c2nc3ccccc3nc2n1-c1ccc2c(c1)OCCO2 (stereo unspecified),8,-1,-13,.,.,-9
Cc1ccc(CN2CCNC(=O)C2CC(=O)NCCCn2ncc3ccccc32)o1 (stereo unspecified),.,12,.,6,1,0
COc1ccc(/C=N/Nc2cc(C)nc3ccccc23)cc1,-38,55*,-55,.,-1,-4
SMILES,697 NFkB inh,Gli-Sufu block,Jurkat NFkB inh,H9c2 TAG inh,hiPSC survival,Hep lipid drop
C[C@H](CO)N1C[C@H](C)[C@@H](CN(C)S(=O)(=O)c2cccs2)Oc2c(NS(=O)(=O)c3ccc(F)cc3)cccc2C1=O,9,2,8,-15,0,.
CCOC(=O)C(C(=O)OCC)C(C(=O)OCC)N1CCOCC1 (stereo unspecified),-6,2,8,99*,-2,-6
CCS(=O)(=O)c1ncc(Cl)c(C(=O)Nc2ccc(S(=O)(=O)N3CCCC(C)C3)cc2)n1 (stereo unspecified),-156,20,19,.,20*,19
O=Cc1ccc(O)c2ncccc12,-5,64*,15,.,0,7
CCc1ccc(-c2nc(CN3CCC(C(=O)NCc4ccc(F)cc4)CC3)c(C)o2)cc1,9,93*,5,.,-3,.
O=C(C1CCCN(S(=O)(=O)c2ccc(Br)cc2)C1)N1CCOCC1 (stereo unspecified),13,2,14,11,0,-17
Cn1c(=O)c2c(ncn2CC(=O)OCC(=O)Nc2cc(Cl)ccc2Cl)n(C)c1=O,0,4,-1,.,-2,3
COc1ccc(CCNS(=O)(=O)c2ccc(N3CCCC3=O)cc2)cc1,-15,4,0,6,1,.
CN(C)C(CNC(=O)c1cccc(S(=O)(=O)N2CCN(c3ccccc3)CC2)c1)c1ccccc1 (stereo unspecified),.,29,.,-10,-1,.
COc1ccc(-c2[nH]ncc2CN2CCC(N3CCSCC3)CC2)cc1F,16,14,-6,3,-2,12
COc1cccc(/C=N/N2CCN(C3c4ccccc4-c4ccccc43)CC2)c1O,-9,7,-4,44,-1,57*
CN(C)CCOc1ccc(-c2c(-c3ccccc3)sc3ccccc23)cc1,13,12,-9,58*,-7,.
CCN1CCN(Cc2ccc(NC(=O)c3cc(NC(=O)c4cc(-c5ccc(OC)cc5)n[nH]4)cc(OC)c3)cc2C(F)(F)F)CC1,-1,28,-42,69*,-3,7
C=C(C(=O)c1ccccc1)C(C)C(=C)C(=O)c1ccccc1,.,32,.,55*,-3,-7
Cc1cc2nc(/N=C(\N)NC(=O)N3c4ccccc4Sc4ccccc43)nc(C)c2cc1C,.,9,.,41,2,21
CCCCC(=O)NC(c1cccc([N+](=O)[O-])c1)c1ccc2cccnc2c1O (stereo unspecified),.,62*,.,76*,0,.
COc1ccc(N2CC(O)(c3ccc(OC(F)F)cc3)[N+]3=C2CCCC3)cc1 (stereo unspecified),-37,13,-15,11,0,-2
NC1=C(Cl)C(=O)c2ccc(S(N)(=O)=O)cc2C1=O,.,89*,.,117,-6,.
C1=C(CCNc2ncnc3c2[nH]c2ccccc23)CCCC1,.,78*,.,.,-3,-44
CCCCCc1cc(=O)oc2c(C(CCN3CCCC(C)C3)c3ccc4c(c3)OCO4)c(OC)cc(OC)c12 (stereo unspecified),6,8,4,78*,-4,-1
CC(Oc1ccc2c(c1)oc(=O)c1ccccc12)C(=O)NCCN1CCOCC1 (stereo unspecified),-3,-3,-17,.,1,-2
